Screening results deposited in PubChem BioAssay by Johns Hopkins Ion Channel Center.
TRPC6 inh – mouse TRPC6 channel inhibition; Q61143; 310,000 compounds, 1.1% hits; B-score at 10 µM; HEK293-TRPC6, membrane potential dye, ACh-evoked depolarization; active compounds read low; AID 2553;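 active means B-score under library mean minus 3 SD, initial fluorescence not abnormally high, positive integrated signal ratio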;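 further: B-score derived from integrated fluorescence ratio over the kinetic read; more negative B-score means stronger inhibition of depolarization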
TRPC4 block – TRPC4 (mouse) channel inhibition; B-score at 10 µM; AID 2247; HEK293 TRPC4beta/mu-opioid, DAMGO-evoked Fluo4 calcium flux; active compounds read low; 300,000 compounds, 0.39% hits;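 active means B-score over 3 SD under the library average, no early fluorescence shift, positive overall ratio signal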
Target sequence (Q9QUQ5 whole entry, looked up): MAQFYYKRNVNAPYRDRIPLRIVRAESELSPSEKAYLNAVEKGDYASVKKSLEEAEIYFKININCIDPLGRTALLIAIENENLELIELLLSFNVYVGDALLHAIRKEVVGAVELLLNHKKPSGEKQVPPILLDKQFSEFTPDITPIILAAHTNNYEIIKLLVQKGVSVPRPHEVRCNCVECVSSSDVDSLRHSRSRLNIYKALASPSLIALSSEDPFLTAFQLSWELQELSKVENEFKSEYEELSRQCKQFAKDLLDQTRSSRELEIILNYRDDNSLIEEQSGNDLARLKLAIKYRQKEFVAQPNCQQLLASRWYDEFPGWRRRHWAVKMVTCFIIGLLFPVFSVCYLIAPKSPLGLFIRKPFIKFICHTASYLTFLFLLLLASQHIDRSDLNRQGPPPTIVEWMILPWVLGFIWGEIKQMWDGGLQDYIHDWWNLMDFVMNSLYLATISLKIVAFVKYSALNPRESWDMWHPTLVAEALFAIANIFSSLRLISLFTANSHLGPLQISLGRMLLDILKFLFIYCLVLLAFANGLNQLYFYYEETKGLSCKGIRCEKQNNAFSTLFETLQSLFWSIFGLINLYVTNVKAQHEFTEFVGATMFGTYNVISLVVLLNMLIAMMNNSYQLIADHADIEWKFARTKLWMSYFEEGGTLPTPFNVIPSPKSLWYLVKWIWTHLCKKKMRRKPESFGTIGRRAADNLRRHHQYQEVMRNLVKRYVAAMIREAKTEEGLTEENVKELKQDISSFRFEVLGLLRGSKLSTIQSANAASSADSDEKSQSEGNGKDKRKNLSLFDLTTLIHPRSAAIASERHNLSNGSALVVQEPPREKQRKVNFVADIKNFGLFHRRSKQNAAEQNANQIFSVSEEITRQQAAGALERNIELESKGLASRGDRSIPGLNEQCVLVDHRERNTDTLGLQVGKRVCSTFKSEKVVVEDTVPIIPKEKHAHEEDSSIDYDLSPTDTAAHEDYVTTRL
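Assay system – HEK293 line stably carrying TRPC4beta and mu-opioid receptor · Doses – single dose · Detection – Fluo4 calcium-dye fluorescence, kinetic read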
TRPC6 act – activates the mouse TRPC6 cation channel. Q61143. HEK293-TRPC6 membrane potential dye fluorescence; active compounds read high. B-score at 10 µM. 310,000 compounds, 0.13% hits. AID 2550;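 active means B-score of the integrated fluorescence ratio above library mean plus 3 SD, and starting fluorescence ratio within library mean plus 5 SD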;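 further: higher score means more depolarization so channel activation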
TRPC4 potent – allosteric potentiators of mouse TRPC4 channel. Q9QUQ5. HEK293 TRPC4beta/mu-opioid, DAMGO EC20, Fluo-4 Ca2+ flux; active compounds read high. B-score at 10 µM. 310,000 compounds, 0.42% hits;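 active means B-score of calcium response area above 5 SD of library B-scores, with initial fluorescence ratio within 5 SD of library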
TRPC4 act – TRPC4 (mouse) channel activation; Q9QUQ5; HEK293 TRPC4beta/mu-opioid, Fluo4 calcium fluorescence; active compounds read high; B-score at 10 µM; 310,000 compounds, 0.49% hits;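 active means B-score above 5 SD of library B-scores, and initial fluorescence ratio not above library mean plus 5 SD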;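 further: positive B-score marks a calcium rise read as TRPC4 activation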
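system = HEK293 cells stably co-expressing mouse TRPC4beta and mu-opioid receptor | schedule = Fluo4 dye loading 45 min at room temperature, 110 s recording | measure = B-scored integrated calcium fluorescence ratio | signal = Fluo4 calcium-sensitive dye fluorescence, kinetic, 1 Hz baseline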
TRPC4 spec 2 – second check of whether TRPC6 inhibitors also affect mouse TRPC4. HEK293 TRPC4/MOR, membrane potential dye fluorescence; channel activated by saturating DAMGO dose. shares compounds with TRPC6 inh. inhibition, % at 10 µM. AID 2776. 920 compounds, 42% hits;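 active means compounds whose fluorescence signal differed from control wells by over 3 SD, either direction, in both duplicate plates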
TRPC4 spec – selectivity of TRPC6 inhibitors: effect on mouse TRPC4 | shares compounds with TRPC6 inh | HEK293 TRPC4/mu-opioid, membrane potential fluorescence | activity change, negative = inhibition, % at 10 µM | 920 compounds, 61% hits;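 active means rise or fall in signal beyond 3 SD of buffer-only wells in both replicate plates, either sign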;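 further: integrated kinetic ratio of fluorescence range over baseline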
HEK293 MPD ctr 2-1 – parental HEK293 nonspecific activity of TRPC6 inhibitors, second screen; parental HEK293 membrane potential dye fluorescence; maximal acetylcholine challenge after compound addition; signal change vs control, % at 10 µM; shares compounds with TRPC6 inh; 920 compounds, 31% hits;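 active means membrane potential signal moving either way by over 3 SD of the maximum-effect control, in both duplicate plates, meaning non-specific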
HEK293 MPD ctr-1 – parental HEK293 nonspecific activity of TRPC6 inhibitors | shares compounds with TRPC6 inh | parental HEK293 membrane potential dye fluorescence | membrane potential signal change, % at 10 µM | 920 compounds, 60% hits | AID 2780;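 active means membrane potential signal shifting up or down by more than 3 SD of buffer-only wells, on both duplicate plates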
HEK293 MPD ctr-2 – parental HEK293 nonspecific activity of TRPC6 modulators | shares compounds with TRPC6 inh | AID 488924 | membrane potential dye fluorescence | 2,400 compounds, 51% hits | membrane potential signal change, % at 10 µM;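 active means membrane potential signal moves up or down beyond 5 SD from buffer-only wells, on both duplicate plates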
HEK293 MPD ctr 2-2 – second counter-screen for TRPC6 modulators: effect in parental HEK293 cells. 2,400 compounds, 14% hits. inhibition, % at 10 µM. shares compounds with TRPC6 inh. AID 488926. membrane potential dye fluorescence; after compound, maximal acetylcholine stimulation;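 active means membrane potential signal drops by more than 5 SD from the mean control signal, in both duplicate plates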
TRPC4/MOR mod – selectivity of TRPC6 modulators against mouse TRPC4 | 2,400 compounds, 69% hits | percent change from control (negative = decrease, positive = increase), % at 10 µM | shares compounds with TRPC6 inh | HEK293 TRPC4/mu-opioid, membrane potential fluorescence;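 active means membrane potential signal moved up or down beyond 5 SD of buffer control wells, in both duplicate plates, actives on both sides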
TRPC4/MOR inh 2 – second selectivity test of TRPC6 modulators against mouse TRPC4. HEK293 TRPC4/mu-opioid, membrane potential dye fluorescence; stimulated with maximal-effect DAMGO. 2,400 compounds, 55% hits. AID 488928. inhibition, % at 10 µM. shares compounds with TRPC6 inh;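 active means drop in membrane potential signal beyond 5 SD of the control wells in both duplicate plates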;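 further: TRPC4 counter screen for TRPC6 hits run under conditions tuned for TRPC6 not TRPC4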
TRPC6 block conf – mouse TRPC6 inhibitor confirmation. shares compounds with TRPC6 inh. HEK293-TRPC6, membrane potential dye, ACh-evoked depolarization. inhibition, % at 10 µM. 3,300 compounds, 43% hits. AID 488960;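 active means fluorescence ratio falls more than 5 SD below the full-stimulation control mean, in both duplicate runs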;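 further: integrated fluorescence ratio of peak minus minimum over baseline after agonist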
TRPC6 act conf – confirmation of mouse TRPC6 activators. shares compounds with TRPC6 inh. HEK293-TRPC6 membrane potential dye fluorescence, FDSS. activation, % at 10 µM. 2,800 compounds, 11% hits;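 active means ratio signal rise beyond 5 SD above unstimulated control wells' mean, seen in both duplicate runs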
Large screens that a line does not name were inactive (follow-up assays come after a bar, where shown). Compounds with a hit are over-represented: about 2.3% of the library has one in this group of screens.

CC(C)=CCCC(C)CN1CCC(n2nccc2NC(=O)c2cccnc2)CC1 (stereo not drawn)	none
Cc1ccc2nc(NCCCN3CCOCC3)c(C=NCCCN3CCOCC3)c(=O)n2c1	TRPC6 inh -8.9 | HEK293 MPD ctr-2 -350% | HEK293 MPD ctr 2-2 80% | TRPC4/MOR mod -66% | TRPC4/MOR inh 2 53% | TRPC6 block conf 64% | TRPC6 act conf inactive
CC(C)c1ccc(NC(=O)CNCC(c2ccccc2)N(C)C)cc1 (stereo not drawn)	none
Cc1cccc(C)c1NC(=O)c1cccnc1	TRPC6 inh -6.3 | HEK293 MPD ctr-2 inactive | HEK293 MPD ctr 2-2 inactive | TRPC4/MOR mod inactive | TRPC4/MOR inh 2 inactive | TRPC6 block conf inactive | TRPC6 act conf inactive
O=C(N/N=C/c1cn(-c2cccs2)nc1-c1ccccc1)c1ccccc1O	none
COc1ccccc1Cn1c(C)nc2ccccc21	none
Cc1cnc(NC(=O)Nc2ccc(OCc3ccccc3)cc2)c(Br)c1	none
CCOC(=O)c1ccc(NC(=O)CC2C(=O)N(c3ccc(F)cc3)C(=O)N2CCC(C)C)cc1 (stereo not drawn)	TRPC6 inh -5.8 | HEK293 MPD ctr-2 inactive | HEK293 MPD ctr 2-2 inactive | TRPC4/MOR mod inactive | TRPC4/MOR inh 2 inactive | TRPC6 block conf 42%
Nc1ccc(/C=C/C(=O)c2ccco2)cc1	TRPC6 inh -8.45, TRPC6 act 24.6 | HEK293 MPD ctr-2 722.0% | HEK293 MPD ctr 2-2 active | TRPC4/MOR mod 92.0% | TRPC4/MOR inh 2 52.5% | TRPC6 block conf 80.5% | TRPC6 act conf 199.0%
CCOC(=O)c1c(NC(=O)c2cccc([N+](=O)[O-])c2C(=O)O)sc2c1CCCC2	TRPC6 act 37 | HEK293 MPD ctr-2 210% | HEK293 MPD ctr 2-2 inactive | TRPC4/MOR mod 37% | TRPC4/MOR inh 2 inactive | TRPC6 block conf inactive | TRPC6 act conf 102%
COc1cc(CCC(=O)OCC(=O)N(CCC#N)c2ccccc2)cc(OC)c1OC	TRPC6 inh -5.37 | HEK293 MPD ctr-2 inactive | HEK293 MPD ctr 2-2 inactive | TRPC4/MOR mod inactive | TRPC4/MOR inh 2 inactive | TRPC6 block conf inactive | TRPC6 act conf inactive
O=C1c2ccccc2C(=O)c2c(Nc3ccc(CCO)cc3)ccc(O)c21	TRPC6 inh -5.24 | HEK293 MPD ctr-2 inactive | HEK293 MPD ctr 2-2 inactive | TRPC4/MOR mod -9.0% | TRPC4/MOR inh 2 41.5% | TRPC6 block conf inactive | TRPC6 act conf inactive
Cc1ccc(-n2nnnc2SCc2ccc(C(=O)O)cc2)cc1C	none
Cc1ccc(C(=O)Nc2ncccc2S(=O)(=O)c2ccccc2)cc1	none
COc1ccc(Nc2cc(C)nc3ccccc23)cc1	TRPC6 inh -5.1, TRPC4 block -6 | HEK293 MPD ctr-2 -132% | HEK293 MPD ctr 2-2 inactive | TRPC4/MOR mod -21% | TRPC4/MOR inh 2 48% | TRPC6 block conf inactive | TRPC6 act conf inactive
Cc1c(C)[n+](=O)c2c(n1[O-])CCCCC2	TRPC6 inh -7.7 | TRPC4 spec 2 inactive | TRPC4 spec inactive | HEK293 MPD ctr 2-1 inactive | HEK293 MPD ctr-1 inactive | TRPC6 block conf inactive | TRPC6 act conf inactive
CN1CCN(C(=O)c2cccc(S(=O)(=O)N3CCCCC3)c2)CC1	none
O=S(=O)(Nc1ccc(Cl)cc1)c1ccc(N2CCOCC2)c(NC(=S)NCCN2CCOCC2)c1	none
Cc1ccn2c(Nc3ccccc3C)c(-c3cccnc3)nc2c1	TRPC6 inh -5.7 | HEK293 MPD ctr-2 -166% | HEK293 MPD ctr 2-2 inactive | TRPC4/MOR mod -32% | TRPC4/MOR inh 2 77% | TRPC6 block conf 46% | TRPC6 act conf inactive
COC(=O)N1CCN(c2ccc(Cl)c(Cl)c2)CC1	TRPC6 inh -6.28 | HEK293 MPD ctr-2 inactive | HEK293 MPD ctr 2-2 inactive | TRPC4/MOR mod 8.0% | TRPC4/MOR inh 2 37.0% | TRPC6 block conf inactive | TRPC6 act conf inactive
CCOc1ccc(N(C(C)C(=O)Nc2ccc(OC)cc2)S(C)(=O)=O)cc1 (stereo not drawn)	TRPC6 inh -6.4 | HEK293 MPD ctr-2 inactive | HEK293 MPD ctr 2-2 inactive | TRPC4/MOR mod inactive | TRPC4/MOR inh 2 inactive | TRPC6 block conf inactive | TRPC6 act conf inactive
CSc1ccccc1C(=O)N1CCC2(CC1)CC(=O)c1ccccc1O2	none
Cc1ccc(SCC(=O)OCC(=O)N2CCN(C(=O)c3ccco3)CC2)c(C)c1	none
Cc1ccccc1Nc1c(-c2ccncc2)nc2ccc(Cl)cn12	TRPC6 inh -5.8 | HEK293 MPD ctr-2 inactive | HEK293 MPD ctr 2-2 inactive | TRPC4/MOR mod -16% | TRPC4/MOR inh 2 70% | TRPC6 block conf inactive | TRPC6 act conf inactive
COC(=O)c1cn(Cc2cc(OC)ccc2OC)cc(F)c1=O	TRPC6 inh -5.3 | HEK293 MPD ctr-2 inactive | HEK293 MPD ctr 2-2 inactive | TRPC4/MOR mod inactive | TRPC4/MOR inh 2 inactive | TRPC6 block conf inactive | TRPC6 act conf inactive
Cc1cccc(CN2C(=O)c3ccccc3S(=O)(=O)c3ccc(C(=O)NCCCN4CCCC4)cc32)c1	TRPC6 inh -5.1 | HEK293 MPD ctr-2 inactive | HEK293 MPD ctr 2-2 inactive | TRPC4/MOR mod inactive | TRPC4/MOR inh 2 57% | TRPC6 block conf 41% | TRPC6 act conf inactive
